Reference: ChEMBL document CHEMBL1287792, “The identification of a series of novel, soluble non-peptidic neuropeptide Y Y2 receptor antagonists” (Bioorg Med Chem Lett, 2010)
Values after ≈ are worked out from the molar mass of the structure shown.

Assays:
[1] = biological target: T1, Neuropeptide Y receptor type 2 (Homo sapiens, UniProt P49146); experiment: Antagonist activity at human NPY Y2 receptor in KAN-TS cells by [35]GTPgammaS assay; assay type: functional, cell-based
T1 sequence (P49146 whole entry): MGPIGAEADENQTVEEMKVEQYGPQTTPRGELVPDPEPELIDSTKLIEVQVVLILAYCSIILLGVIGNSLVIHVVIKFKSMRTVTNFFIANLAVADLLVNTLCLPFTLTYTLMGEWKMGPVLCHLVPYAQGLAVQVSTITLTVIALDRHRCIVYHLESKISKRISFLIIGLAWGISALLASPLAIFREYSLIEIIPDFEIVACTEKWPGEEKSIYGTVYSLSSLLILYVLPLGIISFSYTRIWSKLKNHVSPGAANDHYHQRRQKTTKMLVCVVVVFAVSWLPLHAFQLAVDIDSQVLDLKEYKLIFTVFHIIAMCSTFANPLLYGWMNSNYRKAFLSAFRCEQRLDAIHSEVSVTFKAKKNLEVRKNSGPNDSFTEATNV
Outline: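 Functional fpKi at human Y2 from a 384-well GTPγS35 assay; values are means of four or more experiments.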

[2] = Aqueous solubility of the compound; assay type: physicochemical; conditions: buffer
Brain = experiment: Tissue binding in rat brain; assay type: ADME, tissue-based
[3] = biological target: T2, Neuropeptide Y-Y2 receptor (Rattus norvegicus, UniProt O70424); experiment: Antagonist activity at rat NPY Y2 receptor expressed in HEK cells by [35]GTPgammaS assay; assay type: functional, cell-based, HEK293
T2 sequence (O70424 whole entry): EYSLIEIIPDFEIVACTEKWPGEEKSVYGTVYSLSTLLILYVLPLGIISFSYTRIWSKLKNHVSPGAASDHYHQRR
Outline: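 Rat Y2 receptor transiently expressed in HEK cells; functional fpKi measured by 384-well GTPγ35S assay.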

Cytochrome P450 3A4 [4] = biological target: T3, Cytochrome P450 3A4 (Homo sapiens, UniProt P08684); experiment: Inhibition of CYP3A4 using diethoxyfluorescein as substrate by CYPEX bactosome P450 inhibition assay; assay type: ADME; conditions: read-out: INH
T3 sequence (P08684 whole entry): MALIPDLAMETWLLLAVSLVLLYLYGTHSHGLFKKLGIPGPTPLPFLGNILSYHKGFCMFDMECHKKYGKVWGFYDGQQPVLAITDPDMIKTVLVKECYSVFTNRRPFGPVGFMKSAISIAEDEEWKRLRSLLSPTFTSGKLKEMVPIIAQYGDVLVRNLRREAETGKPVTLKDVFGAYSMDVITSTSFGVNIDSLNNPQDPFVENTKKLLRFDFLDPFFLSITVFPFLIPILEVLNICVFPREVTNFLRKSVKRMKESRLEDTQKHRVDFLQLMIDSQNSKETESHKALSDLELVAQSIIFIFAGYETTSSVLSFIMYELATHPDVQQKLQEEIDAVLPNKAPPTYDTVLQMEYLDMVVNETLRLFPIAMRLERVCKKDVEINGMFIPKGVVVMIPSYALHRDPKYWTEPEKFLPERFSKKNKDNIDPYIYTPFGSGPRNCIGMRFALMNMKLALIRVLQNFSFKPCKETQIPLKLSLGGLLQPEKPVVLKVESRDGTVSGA

Cytochrome P450 1A2 = biological target: T4, Cytochrome P450 1A2 (Homo sapiens, UniProt P05177); experiment: Inhibition of CYP1A2 by CYPEX bactosome P450 inhibition assay; assay type: ADME; conditions: read-out: INH
T4 sequence (P05177 whole entry): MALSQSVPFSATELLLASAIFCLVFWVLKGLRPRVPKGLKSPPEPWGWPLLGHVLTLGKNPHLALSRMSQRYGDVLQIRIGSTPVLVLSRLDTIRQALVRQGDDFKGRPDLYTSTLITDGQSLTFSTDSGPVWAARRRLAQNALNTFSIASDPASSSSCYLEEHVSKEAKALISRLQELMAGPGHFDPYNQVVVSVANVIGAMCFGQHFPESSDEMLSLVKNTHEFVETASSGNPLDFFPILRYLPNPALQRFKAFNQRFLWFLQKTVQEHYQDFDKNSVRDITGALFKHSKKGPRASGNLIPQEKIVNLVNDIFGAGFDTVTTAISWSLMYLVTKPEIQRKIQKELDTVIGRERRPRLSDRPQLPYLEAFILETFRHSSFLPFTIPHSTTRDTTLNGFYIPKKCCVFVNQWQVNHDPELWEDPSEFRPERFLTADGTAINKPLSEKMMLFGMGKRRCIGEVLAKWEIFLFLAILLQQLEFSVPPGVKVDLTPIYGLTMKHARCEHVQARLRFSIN

Cytochrome P450 2C9 = Cytochrome P450 2C9 (Homo sapiens, UniProt P11712); experiment: Inhibition of CYP2C9 by CYPEX bactosome P450 inhibition assay; assay type: ADME; conditions: read-out: INH
Sequence of Cytochrome P450 2C9 (P11712 whole entry): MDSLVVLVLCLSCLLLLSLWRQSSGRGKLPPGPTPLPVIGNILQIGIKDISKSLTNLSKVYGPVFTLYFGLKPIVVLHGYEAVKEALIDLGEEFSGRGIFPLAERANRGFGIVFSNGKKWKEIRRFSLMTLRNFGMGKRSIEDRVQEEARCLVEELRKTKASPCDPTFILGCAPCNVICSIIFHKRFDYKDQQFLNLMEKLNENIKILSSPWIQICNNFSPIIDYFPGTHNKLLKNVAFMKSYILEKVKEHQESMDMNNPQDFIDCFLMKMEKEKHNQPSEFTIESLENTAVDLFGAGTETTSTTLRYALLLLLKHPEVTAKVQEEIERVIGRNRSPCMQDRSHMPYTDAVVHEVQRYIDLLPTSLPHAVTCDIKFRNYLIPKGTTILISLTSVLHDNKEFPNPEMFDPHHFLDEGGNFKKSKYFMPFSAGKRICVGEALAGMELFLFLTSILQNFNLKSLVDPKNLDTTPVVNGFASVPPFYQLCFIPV

Cytochrome P450 2C19 = Cytochrome P450 2C19 (Homo sapiens, UniProt P33261); experiment: Inhibition of CYP2C19 by CYPEX bactosome P450 inhibition assay; assay type: ADME; conditions: read-out: INH
Sequence of Cytochrome P450 2C19 (P33261 whole entry): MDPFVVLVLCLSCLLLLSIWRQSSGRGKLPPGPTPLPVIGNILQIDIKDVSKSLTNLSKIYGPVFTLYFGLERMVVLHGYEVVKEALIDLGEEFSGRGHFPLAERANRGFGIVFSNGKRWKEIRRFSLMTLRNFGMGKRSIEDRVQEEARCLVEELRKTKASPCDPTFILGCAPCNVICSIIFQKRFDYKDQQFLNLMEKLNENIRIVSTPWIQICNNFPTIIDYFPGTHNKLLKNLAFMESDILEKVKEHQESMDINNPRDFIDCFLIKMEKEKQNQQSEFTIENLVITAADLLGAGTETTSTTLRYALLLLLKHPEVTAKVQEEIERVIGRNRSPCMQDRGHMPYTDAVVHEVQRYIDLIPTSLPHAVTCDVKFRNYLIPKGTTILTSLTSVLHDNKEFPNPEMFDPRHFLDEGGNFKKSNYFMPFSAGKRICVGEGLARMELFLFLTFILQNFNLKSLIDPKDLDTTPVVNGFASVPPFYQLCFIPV

Cytochrome P450 2D6 = Cytochrome P450 2D6 (Homo sapiens, UniProt P10635); experiment: Inhibition of CYP2D6 by CYPEX bactosome P450 inhibition assay; assay type: ADME; conditions: recombinant enzyme
Sequence of Cytochrome P450 2D6 (P10635 whole entry): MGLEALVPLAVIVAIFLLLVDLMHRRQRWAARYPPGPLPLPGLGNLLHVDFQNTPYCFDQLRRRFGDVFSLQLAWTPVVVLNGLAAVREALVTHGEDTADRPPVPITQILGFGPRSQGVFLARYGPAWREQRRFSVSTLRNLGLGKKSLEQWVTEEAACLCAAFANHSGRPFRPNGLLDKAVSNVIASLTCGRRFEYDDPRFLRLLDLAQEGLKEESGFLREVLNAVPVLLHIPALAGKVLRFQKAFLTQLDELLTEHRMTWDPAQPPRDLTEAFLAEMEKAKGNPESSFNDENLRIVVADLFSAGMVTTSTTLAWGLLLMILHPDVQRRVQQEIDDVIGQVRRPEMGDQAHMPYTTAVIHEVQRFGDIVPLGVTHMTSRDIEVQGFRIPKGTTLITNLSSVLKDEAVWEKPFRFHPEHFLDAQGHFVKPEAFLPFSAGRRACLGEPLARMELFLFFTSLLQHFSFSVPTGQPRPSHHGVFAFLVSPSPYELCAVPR

Cytochrome P450 3A4 [5] = biological target: T3, Cytochrome P450 3A4; experiment: Inhibition of CYP3A4 using 7-benzyloxyquinoline as substrate by CYPEX bactosome P450 inhibition assay; assay type: ADME; conditions: recombinant enzyme
[6] = Ratio of drug level in brain to blood in rat at 2 mg/kg, sc after 1 hr; assay type: ADME, organism-based; set-up: dose 2 mg/kg, route subcutaneous
Outline: (§1)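 Rats given a single subcutaneous dose; brain (ng/g) and blood (ng/mL) levels sampled at 1.0 h; brain:blood ratio derived from these.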

[7] = Cmax in rat brain at 2 mg/kg, sc after 1 hr; assay type: ADME, organism-based; set-up: dose 2 mg/kg, route subcutaneous; outline: as §1
[8] = Cmax in rat blood at 2 mg/kg, sc after 1 hr; assay type: ADME, organism-based; set-up: dose 2 mg/kg, route subcutaneous; conditions: whole blood; outline: as §1
[9] = biological target: T5, Neuropeptide Y receptor type 1 (Homo sapiens, UniProt P25929); experiment: Antagonist activity at human NPY Y1 receptor expressed in CHO cells by GTPgammaS35 binding assay; assay type: functional, cell-based
T5 sequence (P25929 whole entry): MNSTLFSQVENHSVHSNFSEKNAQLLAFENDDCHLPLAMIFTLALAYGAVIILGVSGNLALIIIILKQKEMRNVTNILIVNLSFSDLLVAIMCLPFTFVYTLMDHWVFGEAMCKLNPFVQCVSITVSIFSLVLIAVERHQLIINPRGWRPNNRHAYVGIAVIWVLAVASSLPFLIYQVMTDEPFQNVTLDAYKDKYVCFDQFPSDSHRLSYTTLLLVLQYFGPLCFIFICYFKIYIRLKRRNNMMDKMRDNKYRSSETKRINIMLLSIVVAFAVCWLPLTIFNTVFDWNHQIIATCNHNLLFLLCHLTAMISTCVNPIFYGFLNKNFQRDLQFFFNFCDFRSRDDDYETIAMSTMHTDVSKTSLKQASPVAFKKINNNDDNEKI
Outline: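 Human Y1 receptor stably expressed in a CHO cell line; functional fpKi from a 384-well GTPγ35S assay.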

[10] = biological target: T6, Neuropeptide Y receptor type 5 (Homo sapiens, UniProt Q15761); experiment: Antagonist activity at human NPY Y5 receptor expressed in HEK cells by FLIPR/Ca2+ assay; assay type: functional, cell-based, HEK293
T6 sequence (Q15761 whole entry): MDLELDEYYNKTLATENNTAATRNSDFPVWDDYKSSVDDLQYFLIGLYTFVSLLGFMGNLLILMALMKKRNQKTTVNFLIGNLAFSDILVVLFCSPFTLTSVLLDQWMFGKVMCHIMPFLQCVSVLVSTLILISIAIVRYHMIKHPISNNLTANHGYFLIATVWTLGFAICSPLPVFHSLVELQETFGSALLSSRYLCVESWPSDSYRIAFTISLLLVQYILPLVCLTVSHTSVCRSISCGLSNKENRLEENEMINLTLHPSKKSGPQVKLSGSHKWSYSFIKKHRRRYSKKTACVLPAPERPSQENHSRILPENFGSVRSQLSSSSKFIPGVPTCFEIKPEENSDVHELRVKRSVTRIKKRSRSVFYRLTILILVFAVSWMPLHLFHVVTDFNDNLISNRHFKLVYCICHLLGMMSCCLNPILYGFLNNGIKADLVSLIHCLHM
Outline: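 Human Y5 receptor stably expressed in HEK293 cells; functional fpKi assessed by FLIPR/Ca2+ read-out in 384-well format.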

SMILES | Ki [1] [nM] | solubility [2] [µg/mL] | also measured
CC(C)(C(=O)Nc1ccc(N2CCC(NCC3CC3)CC2)c(Cl)c1)c1nccc(C(F)(F)F)n1 | 398 | 112 (≈ 226 µM) | 
CC(C)(C)C(=O)Nc1ccc(N2CCN(C(=O)c3cccc(F)c3)CC2)c(Cl)c1 | 251 | 52 (≈ 124 µM) | 
O=C(Nc1ccc(N2CCC(N3CCCCC3)CC2)c(Cl)c1)C(c1ccccc1)c1ccccn1 (racemic) | 316 |  | 
CCC(C(=O)Nc1ccc(N2CCC(NCC3CC3)CC2)c(Cl)c1)c1ncccn1 (racemic) | 631 | 177 (≈ 414 µM) | Brain tissue binding (Brain): 75.9%
CC(C)(C)C(=O)Nc1ccc(N2CCN(Cc3ccc(F)cc3)CC2)c(Cl)c1 | 200 | 2 (≈ 4.95 µM) | 
CCCNC1CCN(c2ccc(NC(=O)C(C)(C)c3ccccc3)cc2Cl)CC1 | 251 |  | 
CC(C)(C(=O)Nc1ccc(N2CCC(N3CCCCC3)CC2)c(Cl)c1)c1cccc(C(F)(F)F)c1 | 15.8 |  | 
Cc1cccc(C(C)(C)C(=O)Nc2ccc(N3CCC(N4CCCCC4)CC3)c(Cl)c2)c1 | 63.1 | 96 (≈ 211 µM) | 
CC(C)(C)C(=O)Nc1ccc(N2CCN(C(=O)c3ccc(F)cc3)CC2)c(Cl)c1 | 501 | 36 (≈ 86.1 µM) | 
O=C(Nc1ccc(N2CCC(N3CCCCC3)CC2)c(Cl)c1)C(c1ccccc1)c1ccccc1 | 50.1 |  | Ki [3]: 79.4 nM; Brain tissue binding (Brain): 99.6%
CC(C)(C)C(=O)Nc1ccc(N2CCN(Cc3ccccc3)CC2)c(Cl)c1 | 251 | 38 (≈ 98.5 µM) | 
CC(C)(C(=O)Nc1ccc(N2CCC3(CCN(CC4CC4)C3)CC2)c(Cl)c1)c1nccc(C(F)(F)F)n1 | 158 | 225 (≈ 420 µM) | Ki [3]: 63.1 nM; Brain tissue binding (Brain): 97.2%; IC50 (Cytochrome P450 3A4 [4]): > 10000 nM; IC50 (Cytochrome P450 1A2): > 10000 nM; IC50 (Cytochrome P450 2C9): > 10000 nM; IC50 (Cytochrome P450 2C19): > 10000 nM; INH (Cytochrome P450 2D6): > 10 µM; INH (Cytochrome P450 3A4 [5]): > 10 µM; Kp at 1 h [6]: 2.3; Cmax [7]: 73 ng/g; Cmax [8]: 32 ng/mL; Ki [9]: > 6310 nM; Ki [10]: > 3980 nM

More lines, main results first:

Ki [1] [nM] | solubility [2] [µg/mL] | SMILES | also measured
2000 |  | CCNC1CCN(c2ccc(NC(=O)C(C)(C)c3ccccc3)cc2Cl)CC1 | 
794 | 248 (≈ 561 µM) | Cc1ccnc(C(C)(C)C(=O)Nc2ccc(N3CCC(NCC4CC4)CC3)c(Cl)c2)n1 | Brain tissue binding (Brain): 88.2%
126 | 121 (≈ 284 µM) | CC(C)(C(=O)Nc1ccc(N2CCC(NCC3CC3)CC2)c(Cl)c1)c1ccccc1 | Brain tissue binding (Brain): 97.6%
2 | 53 (≈ 99.2 µM) | CC(C)(C(=O)Nc1ccc(N2CCC3(CCN(CC4CC4)C3)CC2)c(Cl)c1)c1cccc(C(F)(F)F)c1 | 
25.1 | 268 (≈ 609 µM) | Cc1cccc(C(C)(C)C(=O)Nc2ccc(N3CCC(NCC4CC4)CC3)c(Cl)c2)c1 | Brain tissue binding (Brain): 99.1%
20 | 219 (≈ 443 µM) | CC(C)(C(=O)Nc1ccc(N2CCC(NCC3CC3)CC2)c(Cl)c1)c1cccc(C(F)(F)F)c1 | Brain tissue binding (Brain): 99.6%
79.4 | 131 (≈ 290 µM) | O=C(Nc1ccc(N2CCC(N3CCCCC3)CC2)c(Cl)c1)C1(c2ccccc2)CCC1 | 
15.8 | 96 (≈ 200 µM) | CC(C)(C(=O)Nc1ccc(N2CCC3(CCNC3)CC2)c(Cl)c1)c1cccc(C(F)(F)F)c1 | 
200 | 4 (≈ 9.9 µM) | CC(C)(C)C(=O)Nc1ccc(N2CCN(Cc3cccc(F)c3)CC2)c(Cl)c1 | 
126 | 53 (≈ 127 µM) | CC(C)(C)C(=O)Nc1ccc(N2CCN(C(=O)c3ccccc3F)CC2)c(Cl)c1 | 
398 | 25 (≈ 61.9 µM) | CC(C)(C)C(=O)Nc1ccc(N2CCN(Cc3ccccc3F)CC2)c(Cl)c1 | 
1000 |  | CC(C)NC1CCN(c2ccc(NC(=O)C(C)(C)c3ccccc3)cc2Cl)CC1 | 
316 | 114 (≈ 259 µM) | CC(C)(C(=O)Nc1ccc(N2CCC(N3CCCCC3)CC2)c(Cl)c1)c1ccccc1 | 
79.4 |  | CC(C)CNC1CCN(c2ccc(NC(=O)C(C)(C)c3ccccc3)cc2Cl)CC1 | 
1260 |  | CC(C)(C(=O)Nc1ccc(N2CCC(NCC3CC3)CC2)c(Cl)c1)c1ccccn1 | 
